According to ChEMBL document CHEMBL4814013, “Scaffold repurposing of fendiline: Identification of potent KRAS plasma membrane localization inhibitors” (Eur J Med Chem, 2021):
The source made the active and inactive calls. No cut-off for these calls is given here.

Legend:
[1] = Toxicity in nu/nu mouse xenografted with human MIA PaCa-2 cells assessed as effect on body weight at 1 to 5 mg/kg, ip administered once daily for 5 days with 2 days break; type: organism-based; conditions: in vivo, 120 h, dose 1-5 mg/kg, time 5 day
MDCK [2] = assay: Cytotoxicity against dog MDCK cells at 30 uM; type: functional, cell-based; conditions: Canis lupus familiaris
Ishikawa = assay: Antiproliferative activity against human Ishikawa cells expressing wild type KRAS assessed as reduction in cell growth incubated for 72 hrs by CyQuant proliferation assay; type: functional, cell-based
Outline: (§1)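 Cells seeded in 96-well plates; after 24 h fresh growth medium with 0.1% DMSO vehicle or drug added (highest dose 30 µM for cancer lines), grown 72 h at 37 °C, 5% CO2. Live cell number measured by CyQUANT fluorescence. IC50 from three independent experiments. MEFs were isogenic lines carrying oncogenic BRAF or KRAS.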

[3] = Inhibition of ASM in dog MDCK cells co-expressing recombinant full length mGFP-tagged KRAS G12V mutant and mCherry-CAAX assessed as reduction in plasma membrane localization of KRAS mutant incubated for 48 hrs by confocal microscopic analysis; type: cell membranes, Canis lupus familiaris
Outline: (§2)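 MDCK cells stably co-expressing mGFP-KRAS G12V or mGFP-LactC2 with mCherry-CAAX (HRAS 179–189 C181S/C184S) grown on coverslips in DMEM/10% FBS. Treated 48 h with 0.1% DMSO or graded drug, fixed in 4% paraformaldehyde, then quantitative confocal imaging. Mislocalization scored as the Manders fraction of mCherry-CAAX co-localizing with the GFP probe. IC50 and Emax from three independent experiments.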

Mus musculus [4] = assay: In vivo inhibition of Ca2+ channel in nu/nu mouse xenografted with human MIA PaCa-2 cells harboring KRAS mutation assessed as blood vessel dialation in tumor at 1 to 5 mg/kg, ip administered once daily for 5 days with 2 days break by immunostaining; type: functional, organism-based; conditions: dose 1-5 mg/kg, time 5.0 day
Mus musculus [5] = assay: In vivo inhibition of ASM in nu/nu mouse xenografted with human MIA PaCa-2 cells harboring KRAS mutation assessed as increase in SM accumulation in tumor at 12.5 mg/kg, ip administered once daily for 5 days with 2 days break by GFP-lysenin staining based confocal laser microscopy; type: functional, organism-based; conditions: time 5.0 day
Outline: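 Sections of MiaPaCa-2 xenograft tumors from i.p.-treated nu/nu mice (12.5 mg/kg) stained with GFP-tagged lysenin to detect sphingomyelin.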

BXPC-3 = assay: Antiproliferative activity against human BXPC-3 cells expressing wild type KRAS assessed as reduction in cell growth incubated for 72 hrs by CyQuant proliferation assay; type: functional, cell-based; conditions: BXPC-3, 72 h; outline: as §1
MDCK [6] = assay: Inhibition of ASM in dog MDCK cells co-expressing recombinant full length GFP-tagged LactC2 and mCherry-CAAX assessed as reduction in plasma membrane localization of LactC2 incubated for 48 hrs by confocal microscopic analysis; type: cell membranes; conditions: Canis lupus familiaris; outline: as §2
KLE = assay: Antiproliferative activity against human KLE cells expressing wild type KRAS assessed as reduction in cell growth upto 30 uM incubated for 72 hrs by CyQuant proliferation assay; type: functional, cell-based; conditions: dose microM <=30, time 72.0 hrs; outline: as §1
ESS-1 = assay: Antiproliferative activity against human ESS-1 cells expressing wild type KRAS assessed as reduction in cell growth upto 30 uM incubated for 72 hrs by CyQuant proliferation assay; type: functional, cell-based; conditions: dose microM <=30, time 72.0 hrs; outline: as §1
MIA PaCa-2 = assay: Antitumor activity human MIA PaCa-2 cells harboring KRAS mutation xenografted in nu/nu mouse assessed as induction of apoptosis by measuring increase in cleaved caspase 3 level in tumor at 1 to 5 mg/kg, ip administered once daily for 5 days with 2 days break by immunohistochemistry; type: functional, organism-based; conditions: dose 1-5 mg/kg, time 5.0 day
Outline: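 Paraffin tumor sections of 4–5 µm were deparaffinized and given heat antigen retrieval in 10 mM sodium citrate. Endogenous peroxidase was quenched and sections blocked in 2.5% normal goat serum. Primary antibody (pERK or cleaved caspase 3) applied overnight at 4 °C, biotinylated secondary 1:250 for 45 min at rt, then ABC reagent 30 min and DAB development. Rabbit IgG served as control.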

MEF [7] = assay: Cytotoxicity against mouse MEF cells expressing BRAF V600E mutant and wild type KRAS assessed as reduction in cell growth incubated for 72 hrs by CyQuant proliferation assay; type: functional, cell-based; outline: as §1
NCI-H522 = assay: Antiproliferative activity against human NCI-H522 cells expressing wild type KRAS assessed as reduction in cell growth incubated for 72 hrs by CyQuant proliferation assay; type: functional, cell-based; conditions: NCI-H522, 72 h; outline: as §1
MEF [8] = assay: Antiproliferative activity against mouse MEF cells expressing KRAS G12V mutant assessed as reduction in cell growth incubated for 72 hrs by CyQuant proliferation assay; type: functional, cell-based; outline: as §1
MDCK [9] = assay: Inhibition of ASM in dog MDCK cells co-expressing recombinant full length mGFP-tagged KRAS G12V mutant and mCherry-CAAX assessed as reduction in plasma membrane localization of KRAS mutant incubated for 48 hrs by confocal microscopic analysis relative to control; type: cell membranes; conditions: Canis lupus familiaris; outline: as §2
[10] = Antiproliferative activity against human MOH cells expressing KRAS mutant assessed as reduction in cell growth incubated for 72 hrs by CyQuant proliferation assay; type: functional, cell-based; outline: as §1
[11] = target: T1, Sphingomyelin phosphodiesterase (Homo sapiens) (UniProt P17405); assay: Inhibition of human GFP-tagged ASM expressed in dog MDCK cells using sphingomyelin as substrate at 5 uM incubated for 48 hrs by Amplex Red dye based fluorescence analysis; type: cell-based
T1 sequence (whole entry): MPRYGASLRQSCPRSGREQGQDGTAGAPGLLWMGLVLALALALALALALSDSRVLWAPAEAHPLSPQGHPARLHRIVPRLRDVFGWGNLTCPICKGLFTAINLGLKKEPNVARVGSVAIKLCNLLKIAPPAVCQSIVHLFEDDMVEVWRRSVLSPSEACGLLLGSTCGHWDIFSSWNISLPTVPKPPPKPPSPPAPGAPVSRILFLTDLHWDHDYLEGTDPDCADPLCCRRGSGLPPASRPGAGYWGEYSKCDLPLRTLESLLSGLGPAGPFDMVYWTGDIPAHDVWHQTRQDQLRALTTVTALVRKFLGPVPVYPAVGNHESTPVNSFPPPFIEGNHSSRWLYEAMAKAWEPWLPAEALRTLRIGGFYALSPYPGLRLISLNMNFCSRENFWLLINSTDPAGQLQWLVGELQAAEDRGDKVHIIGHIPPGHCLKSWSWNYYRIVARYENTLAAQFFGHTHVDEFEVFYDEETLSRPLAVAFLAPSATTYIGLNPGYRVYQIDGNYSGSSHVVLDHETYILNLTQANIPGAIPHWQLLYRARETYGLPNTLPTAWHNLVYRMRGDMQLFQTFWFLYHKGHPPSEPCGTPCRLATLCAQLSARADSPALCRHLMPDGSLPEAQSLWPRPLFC
Outline: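 MDCK cells stably expressing human SMPD1-GFP treated 48 h at 5 µM. Whole-cell lysate, made without DTT, mixed with 50 mM sodium acetate pH 5.0 plus sphingomyelin and held 1 h at 37 °C. pH then raised to 7.4 with Amplex Red mix (100 µM Amplex Red, 2 U/mL HRP, 0.2 U/mL choline oxidase, 8 U/mL alkaline phosphatase, 100 mM Tris pH 8.0), 60 min at 37 °C. Fluorescence read at Ex 540/Em 590 nm. Controls: 0.1 U/mL SMase (positive), buffer alone (negative).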

COc1ccc([C@@H](C)N(CC=C(c2ccccc2)c2ccccc2)CCN2CCCC2)cc1
Activity [1]: Non-Toxic
Activity (MDCK [2]): Active
IC50 (Ishikawa): 17.3 µM
IC50 [3]: 0.3 µM
inhibition (Mus musculus [4]): inactive
inhibition (Mus musculus [5]): Active
IC50 (BXPC-3): 5.5 µM
inhibition (MDCK [6]): Active
Activity (KLE): inactive
Activity (ESS-1): inactive
Activity (MIA PaCa-2): Active
IC50 (MEF [7]): 8.5 µM
IC50 (NCI-H522): 27.3 µM
IC50 (MEF [8]): 2.6 µM
Emax (MDCK [9]): 0.85
IC50 [10]: 3.6 µM
inhibition [11]: Active

COc1ccc([C@@H](C)N(CC=C(c2ccccc2)c2ccccc2)CCCN2CCN(C)CC2)cc1
Activity [1]: Non-Toxic
Activity (MDCK [2]): Active
IC50 (Ishikawa): 11 µM
IC50 [3]: 0.02 µM
inhibition (Mus musculus [4]): inactive
inhibition (Mus musculus [5]): inactive
IC50 (BXPC-3): 5.3 µM
inhibition (MDCK [6]): Active
Activity (KLE): inactive
Activity (ESS-1): inactive
Activity (MIA PaCa-2): Active
IC50 (MEF [7]): 7.9 µM
IC50 (NCI-H522): 23.5 µM
IC50 (MEF [8]): 2.9 µM
Emax (MDCK [9]): 0.81
IC50 [10]: 3.8 µM
inhibition [11]: Active
